Laboratory results: ChEMBL document CHEMBL1156597, “Structure-activity relationship of kahalalide F synthetic analogues” (J Med Chem, 2008)

Assays:
SK-MEL-28 = test: Cytotoxicity against human SK-MEL-28 cells after 48 hrs by SRB assay; format: functional, cell-based; conditions: Homo sapiens, SK-MEL-28, 48 h; for CC50: read-out: LC50 (the source's name)
Procedure, shortened: (§1)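 Cells grown in RPMI 1640 with 10% FBS and penicillin/streptomycin at 37 °C and 5% CO₂, trypsinized, then seeded at 5 × 10³/well. After 18 h drug-free attachment, samples in DMSO/EtOH/PBS (0.5:0.5:99) were added for 48 h continuous exposure. Cells were fixed with cold TCA (1 h, 4 °C) and stained with SRB (10 min). Tris-solubilized stain read at 490 nm. Triplicate wells, mean ± SD; GI₅₀ derived.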

HeLa = test: Cytotoxicity against human HeLa cells after 48 hrs by SRB assay; format: functional; conditions: for CC50: read-out: LC50 (the source's name); procedure, shortened: as §1
[1] = Cytotoxicity against human IGROV cells after 48 hrs by SRB assay; format: functional; conditions: for CC50: read-out: LC50 (the source's name); procedure, shortened: as §1
PANC-1 = test: Cytotoxicity against human PANC1 cells after 48 hrs by SRB assay; format: functional; conditions: PANC-1, 48 h; for CC50: read-out: LC50 (the source's name); procedure, shortened: as §1
LoVo [2] = test: Cytotoxicity against human doxorubicin resistant LoVo cells after 48 hrs by SRB assay; format: functional; conditions: for CC50: read-out: LC50 (the source's name); procedure, shortened: as §1
[3] = Cytotoxicity against human HeLa-APL cells after 48 hrs by SRB assay; format: functional; procedure, shortened: as §1
A549 = test: Cytotoxicity against human A549 cells after 48 hrs by SRB assay; format: functional, cell-based; conditions: Homo sapiens, A549, 48 h; procedure, shortened: as §1
LoVo [4] = test: Cytotoxicity against human LoVo cells after 48 hrs by SRB assay; format: functional; conditions: for CC50: read-out: LC50 (the source's name)
K562 = test: Cytotoxicity against human K562 cells after 48 hrs by SRB assay; format: functional; conditions: K562, 48 h; for CC50: read-out: LC50 (the source's name); procedure, shortened: as §1
[5] = Cytotoxicity against human IGROV-ET cells after 48 hrs by SRB assay; format: functional; conditions: for CC50: read-out: LC50 (the source's name); procedure, shortened: as §1
DU-145 = test: Cytotoxicity against human DU145 cells after 48 hrs by SRB assay; format: functional, cell-based; conditions: Homo sapiens, DU-145, 48 h; for CC50: read-out: LC50 (the source's name); procedure, shortened: as §1
HT-29 = test: Cytotoxicity against human HT29 cells after 48 hrs by SRB assay; format: functional, cell-based; conditions: Homo sapiens, HT-29, 48 h; for CC50: read-out: LC50 (the source's name); procedure, shortened: as §1
LNCaP = test: Cytotoxicity against human LNcaP cells after 48 hrs by SRB assay; format: functional; conditions: for CC50: read-out: LC50 (the source's name); procedure, shortened: as §1
SK-BR-3 = test: Cytotoxicity against human SKBR3 cells after 48 hrs by SRB assay; format: functional; conditions: SK-BR-3, 48 h; for CC50: read-out: LC50 (the source's name); procedure, shortened: as §1

## C/C=C1\NC(=O)[C@H](Cc2ccccc2)NC(=O)[C@@H](C(C)C)NC(=O)[C@@H]([C@H](C)CC)NC(=O)[C@H](NC(=O)[C@H](NC(=O)[C@H](CCCN)NC(=O)[C@H]2CCCN2C(=O)[C@H](NC(=O)[C@@H](NC(=O)[C@@H](NC(=O)[C@H](NC(=O)CCCCCCCCCC)C(C)C)[C@@H](C)O)C(C)C)C(C)C)[C@H](C)CC)[C@H](C)OC(=O)[C@H](C(C)C)NC1=O
SK-MEL-28
  GI50: 251 nM
  CC50: 561 nM
SK-MEL-28; read-out: GI50
  GI50: 193 nM
HeLa
  GI50: 139 nM
  TGI: 129 nM
  CC50: 120 nM
[1]
  GI50: 146 nM
  CC50: 196 nM
[1]; read-out: GI50
  GI50: 218 nM
PANC-1
  GI50: 1630 nM
  TGI: 1540 nM
  CC50: 1440 nM
LoVo [2]
  GI50: 96.2 nM
  TGI: 189 nM
  CC50: 265 nM
[3]
  GI50: 237 nM
  LC50 (concentration giving 50% net cell kill): 760 nM
  TGI: 399 nM
A549
  GI50: 186 nM
  LC50: 456 nM
A549; read-out: GI50
  GI50: 160 nM
LoVo [4]
  GI50: 287 nM
  TGI: 319 nM
  CC50: 352 nM
K562
  CC50: 1170 nM
[5]
  GI50: 218 nM
  CC50: 318 nM
[5]; read-out: GI50
  GI50: 166 nM
DU-145
  GI50: 188 nM
  CC50: 260 nM
DU-145; read-out: GI50
  GI50: 183 nM
HT-29
  GI50: 371 nM
  TGI: 354 nM
  CC50: 201 nM
LNCaP
  GI50: 423 nM
  TGI: 586 nM
  CC50: 720 nM
SK-BR-3
  GI50: 69.9 nM
  CC50: 73.6 nM
SK-BR-3; read-out: GI50
  GI50: 61.4 nM

## C/C=C1\NC(=O)[C@H](Cc2ccccc2)NC(=O)[C@@H](C(C)C)NC(=O)[C@@H]([C@H](C)CC)NC(=O)[C@H](NC(=O)[C@H](NC(=O)[C@H](CCCN)NC(=O)[C@H]2CCCN2C(=O)[C@H](NC(=O)[C@@H](NC(=O)[C@@H](NC(=O)[C@H](NC(=O)CCCCCCC)C(C)C)[C@@H](C)O)C(C)C)C(C)C)[C@H](C)CC)[C@H](C)OC(=O)[C@H](C(C)C)NC1=O
SK-MEL-28
  GI50: 949 nM
  CC50: 966 nM
SK-MEL-28; read-out: GI50
  GI50: 933 nM
HeLa
  GI50: 946 nM
  TGI: 1010 nM
  CC50: 1080 nM
[1]
  GI50: 580 nM
  CC50: 509 nM
[1]; read-out: GI50
  GI50: 684 nM
PANC-1
  GI50: 2830 nM
  TGI: 4210 nM
  CC50: 2290 nM
LoVo [2]
  GI50: 299 nM
  TGI: 289 nM
  CC50: 278 nM
[3]
  GI50: 527 nM
  LC50 (concentration giving 50% net cell kill): 1220 nM
  TGI: 808 nM
A549
  LC50: 1200 nM
  TGI: 1130 nM
A549; read-out: GI50
  GI50: 1050 nM
LoVo [4]
  GI50: 321 nM
  TGI: 396 nM
  CC50: 443 nM
K562
  GI50: 1000 nM
  TGI: 1230 nM
  CC50: 1500 nM
[5]
  GI50: 513 nM
  CC50: 393 nM
[5]; read-out: GI50
  GI50: 529 nM
DU-145
  GI50: 666 nM
  CC50: 758 nM
DU-145; read-out: GI50
  GI50: 578 nM
HT-29
  GI50: 578 nM
  TGI: 587 nM
  CC50: 917 nM
LNCaP
  GI50: 779 nM
  TGI: 837 nM
  CC50: 889 nM
SK-BR-3
  TGI: 359 nM
  CC50: 374 nM
SK-BR-3; read-out: GI50
  GI50: 343 nM

## C/C=C1\NC(=O)[C@H](Cc2ccccc2)NC(=O)[C@@H](C(C)C)NC(=O)[C@@H]([C@H](C)CC)NC(=O)[C@H](NC(=O)[C@H](NC(=O)[C@H](CCCN)NC(=O)[C@H]2CCCN2C(=O)[C@H](NC(=O)[C@@H](NC(=O)[C@@H](NC(=O)[C@H](NC(=O)C(F)(F)C(F)(F)C(F)(F)C(F)(F)C(F)(F)C(F)(F)F)C(C)C)[C@@H](C)O)C(C)C)C(C)C)[C@H](C)CC)[C@H](C)OC(=O)[C@H](C(C)C)NC1=O
SK-MEL-28
  GI50: 765 nM
  CC50: 794 nM
SK-MEL-28; read-out: GI50
  GI50: 734 nM
HeLa
  GI50: 961 nM
  TGI: 947 nM
  CC50: 931 nM
[1]
  GI50: 584 nM
  CC50: 459 nM
[1]; read-out: GI50
  GI50: 854 nM
PANC-1
  GI50: 2320 nM
  TGI: 3460 nM
  CC50: 2000 nM
LoVo [2]
  GI50: 286 nM
  TGI: 289 nM
  CC50: 290 nM
[3]
  GI50: 596 nM
  LC50 (concentration giving 50% net cell kill): 1200 nM
  TGI: 888 nM
A549
  GI50: 745 nM
  LC50: 865 nM
A549; read-out: GI50
  GI50: 636 nM
LoVo [4]
  GI50: 1160 nM
  TGI: 1180 nM
  CC50: 798 nM
K562
  GI50: 830 nM
  TGI: 1010 nM
  CC50: 1220 nM
[5]
  GI50: 814 nM
  CC50: 1040 nM
[5]; read-out: GI50
  GI50: 697 nM
DU-145
  GI50: 614 nM
  CC50: 708 nM
DU-145; read-out: GI50
  GI50: 534 nM
HT-29
  GI50: 513 nM
  TGI: 520 nM
  CC50: 563 nM
LNCaP
  GI50: 758 nM
  TGI: 757 nM
  CC50: 753 nM
SK-BR-3
  TGI: 453 nM
  CC50: 578 nM
SK-BR-3; read-out: GI50
  GI50: 291 nM

## C/C=C1\NC(=O)[C@H](Cc2ccccc2)NC(=O)[C@@H](C(C)C)NC(=O)[C@@H]([C@H](C)CC)NC(=O)[C@H](NC(=O)[C@H](NC(=O)[C@H](CCCN)NC(=O)[C@H]2CCCN2C(=O)[C@H](NC(=O)[C@@H](NC(=O)[C@@H](NC(=O)[C@H](NC(=O)CCCCCCCCCCCCCCC)C(C)C)[C@@H](C)O)C(C)C)C(C)C)[C@H](C)CC)[C@H](C)OC(=O)[C@H](C(C)C)NC1=O
SK-MEL-28
  GI50: 123 nM
  CC50: 110 nM
SK-MEL-28; read-out: GI50
  GI50: 138 nM
HeLa
  CC50: 151 nM
[1]
  GI50: 92.6 nM
  CC50: 62.2 nM
[1]; read-out: GI50
  GI50: 191 nM
PANC-1
  GI50: 203 nM
  TGI: 1370 nM
  CC50: 1300 nM
LoVo [2]
  GI50: 264 nM
  TGI: 262 nM
  CC50: 258 nM
[3]
  GI50: 326 nM
  LC50 (concentration giving 50% net cell kill): 513 nM
  TGI: 479 nM
A549
  GI50: 126 nM
  LC50: 117 nM
A549; read-out: GI50
  GI50: 1370 nM
LoVo [4]
  GI50: 300 nM
  TGI: 293 nM
  CC50: 286 nM
K562
  GI50: 124 nM
  TGI: 314 nM
  CC50: 703 nM
[5]
  GI50: 140 nM
  CC50: 79.1 nM
[5]; read-out: GI50
  GI50: 345 nM
DU-145
  GI50: 126 nM
  CC50: 111 nM
DU-145; read-out: GI50
  GI50: 145 nM
HT-29
  CC50: 72.7 nM
LNCaP
  GI50: 129 nM
  TGI: 118 nM
  CC50: 107 nM
SK-BR-3
  GI50: 39.8 nM
  CC50: 36 nM
SK-BR-3; read-out: GI50
  GI50: 43.9 nM
